Experimental data pooled from the literature.
Protocols differ between the studies behind these lines.
PPO3: PPO3 (Agaricus bisporus, UniProt C7FF04)
SIGMAR1: Sigma non-opioid intracellular receptor 1 (SIGMAR1, Homo sapiens, UniProt Q99720)
OPRK1: Kappa-type opioid receptor (OPRK1, Homo sapiens, UniProt P41145)
HRH4: Histamine H4 receptor (HRH4, Homo sapiens, UniProt Q9H3N8)
HTR2A: 5-hydroxytryptamine receptor 2A (HTR2A, Homo sapiens, UniProt P28223)

| SMILES | target | test | setting | Ki |
| --- | --- | --- | --- | --- |
| COc1ccc(N=Nc2c(N)nc(N)nc2Cl)cc1 | PPO3 | enzyme activity, inhibitor | – | 7.05 µM |
| [H]/N=C(\N)N1CCC[C@H]1c1nc(-c2ccc(OCC=Cc3ccc(C(F)(F)F)cc3)c(C(F)(F)F)c2)no1 | Sphingosine kinase 1 (SPHK1, Homo sapiens, UniProt Q9NYA1) | enzyme activity, inhibitor | – | 12 µM |
| Cc1ccc(C(C)C)cc1NC(=O)COC(=O)/C=C/c1ccccc1 | PPO3 | enzyme activity, inhibitor | – | 0.84 µM |
| CCCn1nc(C(=O)N2CCCCC2)c2c1CCC(NCCc1ccncc1)C2 (stereo not drawn) | SIGMAR1 | ligand displacement, radioligand | – | > 10 µM |
| O[C@@H]1[C@H](O)[C@@H]2C[C@@H]2[C@H]1n1cnc2c(NCc3cccc(Cl)c3)nc(C#Cc3ccc(F)c(F)c3)nc21 | OPRK1 | cell-free assay | – | > 10 µM |
| O=C(c1cccc(/N=N/c2cccc(OCCCN3CCCCC3)c2)c1)N1CCCC1 | HRH4 | ligand displacement, radioligand | – | > 10 µM |
| CC1Cc2ccccc2N1C(=O)NCCCCN(C)[C@@H]1Cc2cccc3[nH]c(=O)n(c23)C1 (mixture of isomers) | HTR2A | ligand displacement, radioligand | – | 3.09 µM |
| CC[C@H](C)[C@H](NC(=O)[C@H](CCC(=O)O)NC(=O)[C@H](CC(=O)O)NC(=O)CNC(=O)[C@H](CC(C)C)NC(=O)[C@H](CCCNC(=N)N)NC(=O)[C@H](CCC(N)=O)NC(=O)[C@H](CC(C)C)NC(=O)[C@H](CO)NC(=O)[C@H](CCC(N)=O)NC(=O)[C@@H](NC(=O)[C@H](CC(C)C)NC(=O)[C@H](Cc1c[nH]c2ccccc12)NC(=O)[C@@H](NC(=O)[C@H](CCC(=O)O)NC(=O)[C@@H]1CCCN1C(=O)[C@H](CCCNC(=N)N)NC(C)=O)[C@@H](C)CC)[C@@H](C)O)C(=O)N[C@@H](CC(N)=O)C(=O)N[C@@H](C)C(=O)N[C@@H](Cc1ccc(O)cc1)C(=O)N[C@@H](Cc1ccc(O)cc1)C(=O)N[C@@H](C)C(=O)N[C@@H](CCCNC(=N)N)C(N)=O | Bcl-2-like protein 1 (BCL2L1, Homo sapiens, UniProt Q07817) | ligand displacement, FP | – | ~2.1 µM |
| CNC(=O)[C@@]12C[C@@H]1[C@@H](n1cnc3c(NC)nc(C#Cc4ccc(Br)s4)nc31)[C@H](O)[C@@H]2O | OPRK1 | cell-free assay | – | > 10 µM |
| O=C1NC(c2ccccc2)(c2ccccc2)C(=O)N1CCCN1CCCCC1 | HRH4 | ligand displacement, radioligand | cell membranes | > 10 µM |
| OCCCN1CC[C@@H]2C[C@H]1c1cc(-c3ccc(C(F)(F)F)cc3)ccc12 | HRH4 | ligand displacement, radioligand | – | 5.51 µM |
| CC(C)C(=O)Nc1ccc([N+](=O)[O-])c(C(F)(F)F)c1 | Hepatic sodium/bile acid cotransporter (SLC10A1, Homo sapiens, UniProt Q14973) | transporter uptake, inhibitor | – | 113 µM |
| CNC(=O)[C@H]1O[C@@H](n2cnc3c(NC)nc(C#Cc4ccc(Cl)s4)nc32)[C@H](O)[C@@H]1O | OPRK1 | cell-free assay | – | > 10 µM |
| Cc1nc[nH]c(=O)c1CCN1CCC(c2noc3cc(F)ccc23)CC1 | HTR2A | ligand displacement, radioligand | cell membranes | 0.00186 µM |
| O[C@@H]1[C@H](O)[C@@H]2C[C@@H]2[C@H]1n1cnc2c(NCC(c3ccccc3)c3ccccc3)nc(C#Cc3ccccc3)nc21 | OPRK1 | cell-free assay | – | > 10 µM |
| CCCn1nc(C(=O)N2CCCCC2)c2c1CCC(N1CCN(Cc3ccc(C#N)cc3)CC1)C2 (stereo not drawn) | SIGMAR1 | ligand displacement, radioligand | – | > 10 µM |
| CCOC(=O)[C@@]12C[C@@H]1[C@@H](n1cnc3c(NC)nc(C#Cc4ccc(Cl)s4)cc31)[C@H](O)[C@@H]2O | OPRK1 | cell-free assay | – | > 10 µM |
| CC(=O)Nc1ccc(N=Nc2c(N)nc(N)nc2N)cc1 | PPO3 | enzyme activity, inhibitor | – | 4.98 µM |
